≈ marks a conversion by molar mass, not a printed value.
Key:
Bifidobacterium longum [1] = test: Antimicrobial activity against 90 mins oxgall-stressed Bifidobacterium longum P/N 601377 after 18 hrs; format: functional
Method in brief: (§1)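 Cells pelleted from mid-log MRS culture and resuspended in MRS (initial pH 6.5) with 0.3% (wt/vol) oxgall for 90 min anaerobically at 37°C. They were then regrown in MRS pH 6.5 for 24 h (footnote: 18 h) anaerobically and tested for MIC by the same broth microdilution assay. Median of four repetitions.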

Bifidobacterium breve [2] = test: Antimicrobial activity against 90 mins hydrogen peroxide-stressed Bifidobacterium breve R0070 after 18 hrs; format: functional
Method in brief: (§2)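 Stress applied for 90 min at 37°C under anaerobic conditions, using MRS (initial pH 6.5) containing H2O2 at each strain's own inhibitory concentration. The H2O2 level was set beforehand by microplate tolerance testing. Challenged cells were regrown in MRS for 24 h (footnote: 18 h) before MIC testing by broth microdilution. Median of four repetitions.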

Bifidobacterium longum [3] = test: Antimicrobial activity against 90 mins hydrogen peroxide-stressed Bifidobacterium longum R0175 after 18 hrs; format: functional; method in brief: as §2
Bifidobacterium breve [4] = test: Antimicrobial activity against 90 mins hydrogen peroxide-stressed Bifidobacterium breve ATCC 15700 after 18 hrs; format: functional; method in brief: as §2
Bifidobacterium longum [5] = test: Antimicrobial activity against 90 mins hydrogen peroxide-stressed Bifidobacterium longum ATCC 15707 after 18 hrs; format: functional; method in brief: as §2
Bifidobacterium bifidum [6] = test: Antimicrobial activity against 90 mins oxgall-stressed Bifidobacterium bifidum BB12 after 18 hrs; format: functional; method in brief: as §1
Bifidobacterium longum [7] = test: Antimicrobial activity against 60 min 1 M HCl-stressed Bifidobacterium longum ATCC 15707 after 18 hrs; format: functional
Method in brief: (§3)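 Mid-log MRS culture pelleted and resuspended in MRS broth brought to pH 2.0 with 1 M HCl, held anaerobically at 37°C for 60 min, then subcultured in MRS (pH 6.5) for 24 h anaerobically before MIC testing by broth microdilution (as for unstressed cells). Table footnote gives 18 h anaerobic regrowth after the stress. MIC is the median of four repetitions.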

Bifidobacterium breve [8] = test: Antimicrobial activity against 90 mins oxgall-stressed Bifidobacterium breve ATCC 15700 after 18 hrs; format: functional; method in brief: as §1
Bifidobacterium longum [9] = test: Antimicrobial activity against 60 min 1 M HCl-stressed Bifidobacterium longum P/N 601377 after 18 hrs; format: functional; method in brief: as §3
Bifidobacterium animalis [10] = test: Antimicrobial activity against Bifidobacterium animalis ATCC 27536; format: functional
Method in brief: (§4)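 Broth microdilution in MRS plus 0.05% L-cysteine-HCl. Mid-log culture adjusted to OD650 0.1, giving about 2.5 × 10^4 to 5.0 × 10^4 CFU/well, then added to twofold serial dilutions of agent. Plates incubated anaerobically at 37°C for 18 h and read at OD650. MIC is the lowest concentration matching the uninoculated blank OD, taken as the median of four repeats.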

Bifidobacterium bifidum [11] = test: Antimicrobial activity against 90 mins hydrogen peroxide-stressed Bifidobacterium bifidum R0071 after 18 hrs; format: functional; method in brief: as §2
Bifidobacterium animalis [12] = test: Antimicrobial activity against 90 mins hydrogen peroxide-stressed Bifidobacterium animalis ATCC 27536 after 18 hrs; format: functional; method in brief: as §2
Bifidobacterium breve [13] = test: Antimicrobial activity against 90 mins oxgall-stressed Bifidobacterium breve R0070 after 18 hrs; format: functional; method in brief: as §1
[14] = Antimicrobial activity against Bifidobacterium infantis ATCC 15697; format: functional, Bifidobacterium longum subsp. infantis; settings: Bifidobacterium longum; method in brief: as §4
Bifidobacterium longum [15] = test: Antimicrobial activity against 90 mins oxgall-stressed Bifidobacterium longum ATCC 15707 after 18 hrs; format: functional; method in brief: as §1
Bifidobacterium bifidum [16] = test: Antimicrobial activity against Bifidobacterium bifidum ATCC 15696; format: functional; method in brief: as §4
[17] = system: Bifidobacterium thermophilum; test: Antimicrobial activity against 90 mins oxgall-stressed Bifidobacterium thermophilum ATCC 25866 after 18 hrs; format: functional; method in brief: as §1
[18] = system: Bifidobacterium pseudolongum; test: Antimicrobial activity against Bifidobacterium pseudolongum ATCC 25562; format: functional; method in brief: as §4
Bifidobacterium longum [19] = test: Antimicrobial activity against 90 mins hydrogen peroxide-stressed Bifidobacterium longum P/N 601377 after 18 hrs; format: functional; method in brief: as §2
Bifidobacterium animalis [20] = test: Antimicrobial activity against 60 min 1 M HCl-stressed Bifidobacterium animalis ATCC 27536 after 18 hrs; format: functional; method in brief: as §3
[21] = Antimicrobial activity against 90 mins oxgall-stressed Bifidobacterium infantis ATCC 15697 after 18 hrs; format: functional, Bifidobacterium longum subsp. infantis; settings: Bifidobacterium longum; method in brief: as §1
[22] = system: Bifidobacterium pseudolongum; test: Antimicrobial activity against 60 min 1 M HCl-stressed Bifidobacterium pseudolongum ATCC 25562 after 18 hrs; format: functional; method in brief: as §3
Bifidobacterium longum [23] = test: Antimicrobial activity against Bifidobacterium longum P/N 601377; format: functional; method in brief: as §4
Bifidobacterium longum [24] = test: Antimicrobial activity against 90 mins oxgall-stressed Bifidobacterium longum R0175 after 18 hrs; format: functional; method in brief: as §1
Bifidobacterium breve [25] = test: Antimicrobial activity against 60 min 1 M HCl-stressed Bifidobacterium breve ATCC 15700 after 18 hrs; format: functional; method in brief: as §3
[26] = system: Bifidobacterium thermophilum; test: Antimicrobial activity against 60 min 1 M HCl-stressed Bifidobacterium thermophilum ATCC 25866 after 18 hrs; format: functional; method in brief: as §3
Bifidobacterium longum [27] = test: Antimicrobial activity against 60 min 1 M HCl-stressed Bifidobacterium longum R0175 after 18 hrs; format: functional; method in brief: as §3
Bifidobacterium longum [28] = test: Antimicrobial activity against Bifidobacterium longum R0175; format: functional; method in brief: as §4
[29] = system: Bifidobacterium thermophilum; test: Antimicrobial activity against Bifidobacterium thermophilum ATCC 25866; format: functional; method in brief: as §4
Bifidobacterium longum [30] = test: Antimicrobial activity against Bifidobacterium longum ATCC 15708; format: functional; method in brief: as §4
Bifidobacterium bifidum [31] = test: Antimicrobial activity against 60 min 1 M HCl-stressed Bifidobacterium bifidum BB12 after 18 hrs; format: functional; method in brief: as §3
Bifidobacterium bifidum [32] = test: Antimicrobial activity against Bifidobacterium bifidum R0071; format: functional; method in brief: as §4
Bifidobacterium bifidum [33] = test: Antimicrobial activity against 90 mins oxgall-stressed Bifidobacterium bifidum R0071 after 18 hrs; format: functional; method in brief: as §1
Bifidobacterium longum [34] = test: Antimicrobial activity against 90 mins hydrogen peroxide-stressed Bifidobacterium longum ATCC 15708 after 18 hrs; format: functional; method in brief: as §2
Bifidobacterium animalis [35] = test: Antimicrobial activity against 90 mins oxgall-stressed Bifidobacterium animalis ATCC 27536 after 18 hrs; format: functional; method in brief: as §1
[36] = system: Bifidobacterium pseudolongum; test: Antimicrobial activity against 90 mins oxgall-stressed Bifidobacterium pseudolongum ATCC 25562 after 18 hrs; format: functional; method in brief: as §1
Bifidobacterium bifidum [37] = test: Antimicrobial activity against 90 mins oxgall-stressed Bifidobacterium bifidum ATCC 15696 after 18 hrs; format: functional; method in brief: as §1
Bifidobacterium breve [38] = test: Antimicrobial activity against Bifidobacterium breve R0070; format: functional; method in brief: as §4
Bifidobacterium bifidum [39] = test: Antimicrobial activity against Bifidobacterium bifidum BB12; format: functional; method in brief: as §4
Bifidobacterium longum [40] = test: Antimicrobial activity against 90 mins oxgall-stressed Bifidobacterium longum ATCC 15708 after 18 hrs; format: functional; method in brief: as §1
Bifidobacterium bifidum [41] = test: Antimicrobial activity against 60 min 1 M HCl-stressed Bifidobacterium bifidum R0071 after 18 hrs; format: functional; method in brief: as §3
Bifidobacterium breve [42] = test: Antimicrobial activity against 60 min 1 M HCl-stressed Bifidobacterium breve R0070 after 18 hrs; format: functional; method in brief: as §3
[43] = Antimicrobial activity against 60 min 1 M HCl-stressed Bifidobacterium infantis ATCC 15697 after 18 hrs; format: functional, Bifidobacterium longum subsp. infantis; settings: Bifidobacterium longum; method in brief: as §3
Bifidobacterium bifidum [44] = test: Antimicrobial activity against 90 mins hydrogen peroxide-stressed Bifidobacterium bifidum BB12 after 18 hrs; format: functional; method in brief: as §2
Bifidobacterium breve [45] = test: Antimicrobial activity against Bifidobacterium breve ATCC 15700; format: functional; method in brief: as §4
Bifidobacterium longum [46] = test: Antimicrobial activity against Bifidobacterium longum ATCC 15707; format: functional; method in brief: as §4
[47] = system: Bifidobacterium thermophilum; test: Antimicrobial activity against 90 mins hydrogen peroxide-stressed Bifidobacterium thermophilum ATCC 25866 after 18 hrs; format: functional; method in brief: as §2

With `CN[C@@H]1[C@H](O[C@H]2[C@H](O[C@H]3[C@H](O)[C@@H](O)[C@H](N=C(N)N)[C@@H](O)[C@@H]3N=C(N)N)O[C@@H](C)[C@]2(O)C=O)O[C@@H](CO)[C@H](O)[C@H]1O` [STREPTOMYCIN] the MIC (Bifidobacterium longum [1]) was 125 µg/mL (≈ 215 µM), the MIC (Bifidobacterium breve [2]) was 250 µg/mL (≈ 430 µM) and the MIC (Bifidobacterium longum [3]) was 250 µg/mL (≈ 430 µM). It also gave an MIC (Bifidobacterium breve [4]) of 500 µg/mL (≈ 860 µM), an MIC (Bifidobacterium longum [5]) of 62.5 µg/mL (≈ 107 µM) and an MIC (Bifidobacterium bifidum [6]) of 500 µg/mL (≈ 860 µM). The MIC (Bifidobacterium longum [7]) was 250 µg/mL (≈ 430 µM), the MIC (Bifidobacterium breve [8]) was 250 µg/mL (≈ 430 µM) and the MIC (Bifidobacterium longum [9]) was 62.5 µg/mL (≈ 107 µM). The MIC (Bifidobacterium animalis [10]) was 250 µg/mL (≈ 430 µM), the MIC (Bifidobacterium bifidum [11]) was 250 µg/mL (≈ 430 µM) and the MIC (Bifidobacterium animalis [12]) was 250 µg/mL (≈ 430 µM). For the same compound, the MIC (Bifidobacterium breve [13]) was 125 µg/mL (≈ 215 µM), the MIC [14] was 250 µg/mL (≈ 430 µM) and the MIC (Bifidobacterium longum [15]) was 62.5 µg/mL (≈ 107 µM). For the same compound, the MIC (Bifidobacterium bifidum [16]) was 250 µg/mL (≈ 430 µM), the MIC [17] was 250 µg/mL (≈ 430 µM) and the MIC [18] was 250 µg/mL (≈ 430 µM). It also gave an MIC (Bifidobacterium longum [19]) of 125 µg/mL (≈ 215 µM), an MIC (Bifidobacterium animalis [20]) of 125 µg/mL (≈ 215 µM) and an MIC [21] of 250 µg/mL (≈ 430 µM). It also gave an MIC [22] of 250 µg/mL (≈ 430 µM), an MIC (Bifidobacterium longum [23]) of 125 µg/mL (≈ 215 µM) and an MIC (Bifidobacterium longum [24]) of 125 µg/mL (≈ 215 µM). The MIC (Bifidobacterium breve [25]) was 125 µg/mL (≈ 215 µM), the MIC [26] was 250 µg/mL (≈ 430 µM) and the MIC (Bifidobacterium longum [27]) was 31.2 µg/mL (≈ 53.6 µM). It also gave an MIC (Bifidobacterium longum [28]) of 62.5 µg/mL (≈ 107 µM), an MIC [29] of 250 µg/mL (≈ 430 µM) and an MIC (Bifidobacterium longum [30]) of 250 µg/mL (≈ 430 µM). The MIC (Bifidobacterium bifidum [31]) was 125 µg/mL (≈ 215 µM), the MIC (Bifidobacterium bifidum [32]) was 250 µg/mL (≈ 430 µM) and the MIC (Bifidobacterium bifidum [33]) was 125 µg/mL (≈ 215 µM). The MIC (Bifidobacterium longum [34]) was 500 µg/mL (≈ 860 µM), the MIC (Bifidobacterium animalis [35]) was 125 µg/mL (≈ 215 µM) and the MIC [36] was 250 µg/mL (≈ 430 µM). For the same compound, the MIC (Bifidobacterium bifidum [37]) was 1.9 µg/mL (≈ 3.27 µM), the MIC (Bifidobacterium breve [38]) was 15.6 µg/mL (≈ 26.8 µM) and the MIC (Bifidobacterium bifidum [39]) was 250 µg/mL (≈ 430 µM). For the same compound, the MIC (Bifidobacterium longum [40]) was 250 µg/mL (≈ 430 µM), the MIC (Bifidobacterium bifidum [41]) was 250 µg/mL (≈ 430 µM) and the MIC (Bifidobacterium breve [42]) was 125 µg/mL (≈ 215 µM). It also gave an MIC [43] of 250 µg/mL (≈ 430 µM), an MIC (Bifidobacterium bifidum [44]) of 250 µg/mL (≈ 430 µM) and an MIC (Bifidobacterium breve [45]) of 250 µg/mL (≈ 430 µM). For the same compound, the MIC (Bifidobacterium longum [46]) was 250 µg/mL (≈ 430 µM) and the MIC [47] was 500 µg/mL (≈ 860 µM).
